Results on four compounds are retold here after ChEMBL document CHEMBL4715904, “Discovery of an Anion-Dependent Farnesyltransferase Inhibitor from a Phenotypic Screen” (ACS Med Chem Lett, 2021).

Test [1] can be described thus: Inhibition of recombinant rat FTase expressed in Escherichia coli using 3H-FPP and biotinylated-DESGPGCMSCKCVLS peptide as substrates incubated for 30 mins in presence of 5 mM DMA-PP by scintillation proximity assay. The method, boiled down: (§1)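 Cell-free FTase inhibition assay, standard protocol; anion-dependent variants repeated with added anion (dimethylallyl diphosphate at increasing concentrations, or other anions) beyond the standard-protocol level.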

Test [2] is described as follows: Inhibition of recombinant rat FTase expressed in Escherichia coli using 3H-FPP and biotinylated-DESGPGCMSCKCVLS peptide as substrates incubated for 30 mins in presence of 5 mM pyrophosphate by scintillation proximity assay. The method, boiled down:
as §1

Test [3] is described as follows: Inhibition of rat recombinant FTase expressed in Escherichia coli using 3H-FPP and biotinylated-DESGPGCMSCKCVLS peptide as substrates incubated for 30 mins in presence of 5 mM thiosulfate by scintillation proximity assay. The method, boiled down:
as §1

Test [4] in a line: Inhibition of recombinant rat FTase expressed in Escherichia coli using 3H-FPP and biotinylated-DESGPGCMSCKCVLS peptide as substrates incubated for 30 mins in presence of 2 mM DMA-PP by scintillation proximity assay. The method, boiled down:
as §1

Test [5] has as its target T1, Protein farnesyltransferase/geranylgeranyltransferase type-1 subunit alpha (Homo sapiens, UniProt P49354). Briefly: Displacement of (1-(2-aminoethyl)-3,5-dimethyl-1H-pyrazol-4-yl)(4-((1-neopentyl-1H-benzo[d]imidazol-2-yl)methyl)piperazin-1-yl)methanone from FNTA in vorinostat-stimulated human Jurkat 2C4 cells infected with latent HIV-1 by pull-down experiment based competitive binding assay.

The test system of test [6] is Human immunodeficiency virus 1. Briefly: Reactivation of latent HIV-1 infected in human Jurkat 2C4 cells assessed as increase in HIV-1 transcription incubated for 24 hrs by Steady-Glo luciferase reporter gene assay. As to conditions: for EC50: Human immunodeficiency virus 1, 2C4, 24 h. The test is classed as functional, organism-based. The method, boiled down:
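Jurkat 2C4 latent HIV reporter line (minimal provirus, Tat H12L, LTR-driven luciferase); latency reversal measured as increase in luciferase luminescence in cell lysates.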

In test [7] the target is T2, Protein farnesyltransferase subunit beta (Homo sapiens, UniProt P49356). Briefly: Displacement of (1-(2-aminoethyl)-3,5-dimethyl-1H-pyrazol-4-yl)(4-((1-neopentyl-1H-benzo[d]imidazol-2-yl)methyl)piperazin-1-yl)methanone from FNTB in vorinostat-stimulated human Jurkat 2C4 cells infected with latent HIV-1 by pull-down experiment based competitive binding assay.
Test [8] deals with T3, NmrA-like family domain-containing protein 1 (Homo sapiens, UniProt Q9HBL8). Briefly: Displacement of (1-(2-aminoethyl)-3,5-dimethyl-1H-pyrazol-4-yl)(4-((1-neopentyl-1H-benzo[d]imidazol-2-yl)methyl)piperazin-1-yl)methanone from NMRAL1 in vorinostat-stimulated human Jurkat 2C4 cells infected with latent HIV-1 by pull-down experiment based competitive binding assay. The format is tissue-based. The method in brief: (§2)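 Affinity matrix made by immobilizing the aminoethyl-linked probe on Sepharose beads at 5.8, 3 and 1.4 mM; beads exposed to lysates of Jurkat 2C4 cells pretreated with vorinostat (250 nM); bound proteins pulled down, with free compound competing for binding.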

The species entered for test [9] is Homo sapiens. Briefly: Binding affinity to recombinant FTase (unknown origin) assessed as melting temperature at 20 uM by TdF assay (reference value: 46.2 +/- 0.2 degreeC).
The nature of test [10]: Inhibition of recombinant rat FTase expressed in Escherichia coli using 3H-FPP and biotinylated-DESGPGCMSCKCVLS peptide as substrates incubated for 30 mins in presence of 5 mM ATP by scintillation proximity assay. The method in brief:
as §1

Test [11] in a line: Inhibition of recombinant rat FTase expressed in Escherichia coli using 3H-FPP and biotinylated-DESGPGCMSCKCVLS peptide as substrates incubated for 30 mins in presence of 5 mM phosphate by scintillation proximity assay. The method, boiled down:
as §1

Test [12] is described as follows: Inhibition of recombinant rat FTase expressed in Escherichia coli using 3H-FPP and biotinylated-DESGPGCMSCKCVLS peptide as substrates incubated for 30 mins in presence of 1 mM DMA-PP by scintillation proximity assay. The method in brief:
as §1

In test [13] the test system is Human immunodeficiency virus 1. Briefly: Potentiation of vorinostat-induced reactivation of latent HIV-1 infected in human Jurkat 2C4 cells assessed as increase in HIV-1 transcription incubated for 24 hrs in presence of vorinostat by Steady-Glo luciferase reporter gene assay relative to control. The format is functional.
The species named for test [14] is Homo sapiens. Briefly: Binding affinity to recombinant FTase (unknown origin) assessed as change in melting temperature at 20 uM by TdF assay.
Test [15] can be described thus: Inhibition of recombinant rat FTase expressed in Escherichia coli using 3H-FPP and biotinylated-DESGPGCMSCKCVLS peptide as substrates incubated for 30 mins by scintillation proximity assay. The method in brief: as §1
The subject of test [16] is Human immunodeficiency virus 1. Briefly: Potentiation of vorinostat-induced reactivation of latent HIV-1 infected in human Jurkat 2C4 cells assessed as increase in HIV-1 transcription incubated for 24 hrs in presence of vorinostat by Steady-Glo luciferase reporter gene assay. The format is functional, organism-based. As to conditions: Human immunodeficiency virus 1, 2C4, 24 h.

In test [17] the target is T4, Mitochondrial inner membrane m-AAA protease component AFG3L2 (Homo sapiens, UniProt Q9Y4W6). Briefly: Displacement of (1-(2-aminoethyl)-3,5-dimethyl-1H-pyrazol-4-yl)(4-((1-neopentyl-1H-benzo[d]imidazol-2-yl)methyl)piperazin-1-yl)methanone from AFG3L2 in vorinostat-stimulated human Jurkat 2C4 cells infected with latent HIV-1 by pull-down experiment based competitive binding assay. The format is tissue-based. The method in brief:
as §2

Test [18] has as its target T1, Protein farnesyltransferase/geranylgeranyltransferase type-1 subunit alpha. Briefly: Displacement of (4-((1-neopentyl-1H-benzo[d]imidazol-2-yl)methyl)piperazin-1-yl)(1,3,5-trimethyl-1H-pyrazol-4-yl)methanone from FNTA in vorinostat-stimulated human Jurkat 2C4 cells infected with latent HIV-1 by pull-down experiment based competitive binding assay. The method in brief: as §2

In test [19] the target is T3, NmrA-like family domain-containing protein 1. Briefly: Displacement of (4-((1-neopentyl-1H-benzo[d]imidazol-2-yl)methyl)piperazin-1-yl)(1,3,5-trimethyl-1H-pyrazol-4-yl)methanone from NMRAL1 in vorinostat-stimulated human Jurkat 2C4 cells infected with latent HIV-1 by pull-down experiment based competitive binding assay. The test is classed as tissue-based. The method in brief: as §2

Test [20] concerns the target T2, Protein farnesyltransferase subunit beta. Briefly: Displacement of (4-((1-neopentyl-1H-benzo[d]imidazol-2-yl)methyl)piperazin-1-yl)(1,3,5-trimethyl-1H-pyrazol-4-yl)methanone from FNTB in vorinostat-stimulated human Jurkat 2C4 cells infected with latent HIV-1 by pull-down experiment based competitive binding assay. The test is classed as tissue-based. The method, boiled down: as §2

Test [21] has as its target T4, Mitochondrial inner membrane m-AAA protease component AFG3L2. Briefly: Displacement of (4-((1-neopentyl-1H-benzo[d]imidazol-2-yl)methyl)piperazin-1-yl)(1,3,5-trimethyl-1H-pyrazol-4-yl)methanone from AFG3L2 in vorinostat-stimulated human Jurkat 2C4 cells infected with latent HIV-1 by pull-down experiment based competitive binding assay. The test is classed as tissue-based. The method, boiled down: as §2

SMILES strings stand for the structures. Active and inactive are the calls of the source. The calls are words filed in the database; no cut-off is given here.

T2 sequence (P49356 whole entry, the tested form may be a part): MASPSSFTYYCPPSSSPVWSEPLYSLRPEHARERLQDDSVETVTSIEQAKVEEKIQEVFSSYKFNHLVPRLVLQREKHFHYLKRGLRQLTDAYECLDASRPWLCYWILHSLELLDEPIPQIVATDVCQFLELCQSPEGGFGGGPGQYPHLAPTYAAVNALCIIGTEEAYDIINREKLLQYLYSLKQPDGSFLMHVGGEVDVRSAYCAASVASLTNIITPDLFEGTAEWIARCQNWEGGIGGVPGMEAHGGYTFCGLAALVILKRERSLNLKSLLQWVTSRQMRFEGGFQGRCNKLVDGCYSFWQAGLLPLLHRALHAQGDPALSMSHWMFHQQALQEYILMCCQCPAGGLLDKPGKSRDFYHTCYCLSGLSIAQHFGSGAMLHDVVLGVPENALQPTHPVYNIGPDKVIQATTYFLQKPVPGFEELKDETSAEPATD
T3 sequence (Q9HBL8 whole entry, the tested form may be a part): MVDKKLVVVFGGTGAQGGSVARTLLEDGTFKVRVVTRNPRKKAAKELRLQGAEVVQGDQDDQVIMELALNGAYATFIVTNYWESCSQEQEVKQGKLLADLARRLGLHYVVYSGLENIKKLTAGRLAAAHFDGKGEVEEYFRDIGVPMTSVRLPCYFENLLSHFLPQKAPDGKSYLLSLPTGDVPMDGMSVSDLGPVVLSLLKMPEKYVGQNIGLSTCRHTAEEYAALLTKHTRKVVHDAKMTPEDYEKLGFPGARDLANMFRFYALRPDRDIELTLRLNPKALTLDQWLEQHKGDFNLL
T4 sequence (Q9Y4W6 whole entry): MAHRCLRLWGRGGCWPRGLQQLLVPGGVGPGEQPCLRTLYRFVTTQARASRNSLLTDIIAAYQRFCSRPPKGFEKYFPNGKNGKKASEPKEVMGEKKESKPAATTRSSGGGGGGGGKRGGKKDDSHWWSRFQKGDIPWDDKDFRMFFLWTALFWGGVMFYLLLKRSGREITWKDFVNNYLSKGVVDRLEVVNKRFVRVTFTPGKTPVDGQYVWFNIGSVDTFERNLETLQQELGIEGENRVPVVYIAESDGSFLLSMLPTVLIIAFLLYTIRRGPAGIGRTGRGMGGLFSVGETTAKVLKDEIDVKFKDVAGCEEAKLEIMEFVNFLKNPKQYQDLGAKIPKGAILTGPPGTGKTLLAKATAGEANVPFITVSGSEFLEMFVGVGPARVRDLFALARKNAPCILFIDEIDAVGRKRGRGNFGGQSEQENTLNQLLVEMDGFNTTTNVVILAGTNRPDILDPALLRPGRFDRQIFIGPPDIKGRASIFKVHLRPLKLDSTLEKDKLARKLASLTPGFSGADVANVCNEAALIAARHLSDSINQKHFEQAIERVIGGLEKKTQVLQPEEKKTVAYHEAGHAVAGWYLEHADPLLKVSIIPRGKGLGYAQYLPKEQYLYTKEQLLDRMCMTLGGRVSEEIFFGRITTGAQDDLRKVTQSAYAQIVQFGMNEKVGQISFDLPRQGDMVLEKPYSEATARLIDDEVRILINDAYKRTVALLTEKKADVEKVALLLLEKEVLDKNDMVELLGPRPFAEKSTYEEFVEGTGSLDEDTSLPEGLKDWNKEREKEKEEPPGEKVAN

Take `Cc1nn(C)c(C)c1C(=O)N1CCN(Cc2nc3ccccc3n2CC(C)(C)C)CC1`: the IC50 in test [1] came to 500 nM; in test [2], 2500 nM; in test [3], 2100 nM; in [4], 900 nM; in [10], 250 nM; in [11], 1300 nM. Besides, the IC50 was 1000 nM in test [12] and no less than 20000 nM in test [15]. In addition, the Kd in [5] worked out at 340 nM; in test [7] it was 475 nM; in test [8], 19000 nM; in test [17], 19000 nM. Also, the values for the concentration for a half-maximal effect (EC50) in [6] and in test [16] were greater than 8000 nM and 340 nM, respectively. Besides, the Tm in the test listed under Homo sapiens [9] stood at 50.4 °C. The Activity in test [13] is on record as 100%. Besides, in the test filed under Homo sapiens [14], the ΔTm was found to be 4.2 °C.
As for `CCn1c(CN2CCN(C(=O)c3c(C)nn(C)c3C)CC2)nc2ccccc21`, the IC50 in test [2], in test [3], in test [10] and in test [11] was greater than 40000 nM throughout. The inhibition result in test [18], in [19], in test [20] and in test [21] was “inactive” each time. The EC50 in [6] and in [16] was greater than 8000 nM in each case. The ΔTm in the test listed under Homo sapiens [14] came out at 2 °C.
Turning to `N#Cc1ccc(Cn2cncc2CN2CCN(c3cccc(Cl)c3)C(=O)C2)cc1` [L-778123 FREE BASE], the IC50 was found to be 70 nM in test [1]; 70 nM in [2]; 50 nM in [3]; 100 nM in test [4]; 50 nM in test [10]; 70 nM in test [11]. For the same compound, the IC50 is 40 nM in [12] and 50 nM in test [15]. In addition, the outcome in [6] was Active. For the same compound, in test [13], the Activity worked out at 100%. In addition, the EC50 in test [16] turned out to be 170 nM.
In the case of `CC(=O)NCCn1nc(C)c(C(=O)N2CCN(Cc3nc4ccccc4n3CC(C)(C)C)CC2)c1C`, the EC50 in test [6] was greater than 8000 nM; in test [16], 1100 nM.
